The test system of data set [1] is OVCAR-3. Nature of the data set: Cytotoxicity against human OVCAR-3 cells assessed as inhibition of cell growth for 72 hrs by CellTiter-Blue cell viability assay. The data set is classed as functional, cell-based. The note with it: OVCAR-3, 72 h. In a few lines:
(§1)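 5000 cells seeded in triplicate, attached overnight, then exposed for 72 h to serial concentrations in DMSO vehicle (0.05%). Viability was read by fluorometric CellTiter-Blue. IC50 in nM comes from dose–response curves relative to DMSO control. Media: OVCAR3 in RPMI1640, OVCAR5/OVCAR8 in DMEM, hFT33 in DMEM-Ham's F12 50/50, all with 10% FBS. Data are mean ± SEM, three biological replicates.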

In data set [2] the test system is OVCAR-5. Description: Cytotoxicity against human OVCAR-5 cells assessed as inhibition of cell growth for 72 hrs by CellTiter-Blue cell viability assay. The data set is classed as functional, cell-based. The note with it: OVCAR-5, 72 h. In a few lines:
as §1
In general terms: Alamar Blue is a resazurin reagent that responds to reducing activity.

Data set [3] relates to OVCAR-8. Nature of the data set: Cytotoxicity against human OVCAR-8 cells assessed as inhibition of cell growth for 72 hrs by CellTiter-Blue cell viability assay. The note with it: OVCAR-8, 72 h. The data set is classed as functional, cell-based. In a few lines:
as §1

Data set [4] is described as follows: Cytotoxicity against human FT33 cells assessed as inhibition of cell growth for 72 hrs by CellTiter-Blue cell viability assay. The data set is classed as toxicity, cell-based. In outline: as §1
The test system of data set [5] is OVCAR-3. Nature of the data set: Cytostatic activity against human OVCAR-3 cells assessed as […] in colony formation at 10 nM incubated for 8 hrs measured after 2 weeks by crystal violet staining based analysis. In kind it is functional, cell-based. The conditions noted are these: time 344.0 hrs. In a few lines: (§2)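 Seeded at 200 cells per dish, attached overnight, exposed 8 h to 10 nM (DMSO vehicle 0.1%), then grown 15 days in untreated growth medium. Colonies fixed with 4% paraformaldehyde, stained with 0.05% crystal violet, counted and normalised to vehicle. Mean ± SEM, three biological replicates, one-way ANOVA with Dunnett's test.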

Data set [6] deals with OVCAR-5. Nature of the data set: Cytostatic activity against human OVCAR-5 cells assessed as […] in colony formation at 10 nM incubated for 8 hrs measured after 2 weeks by crystal violet staining based analysis. In kind it is functional, cell-based. The conditions noted are these: time 344.0 hrs. In a few lines: as §2
The subject of data set [7] is OVCAR-8. Nature of the data set: Cytostatic activity against human OVCAR-8 cells assessed as […] in colony formation at 10 nM incubated for 8 hrs measured after 2 weeks by crystal violet staining based analysis. The note with it: time 344.0 hrs. In kind it is functional, cell-based. In a few lines: as §2
Data set [8] concerns OVCAR-3. Nature of the data set: Induction of ferroptosis in human OVCAR-3 cells at 0.001 to 10 uM in presence of ferrostatin-1 by CellTiterGlo assay. The conditions noted are these: dose 0.001-10 µM. The data set is classed as functional, cell-based.

Active and inactive are the calls of the source. The calls are words filed in the database; no cut-off is given here.

As to `CC(=O)O[C@H]1C(=O)[C@@]2(C)[C@H]([C@H](OC(=O)c3ccccc3)[C@]3(O)C[C@H](OC(=O)[C@H](O)[C@@H](NC(=O)c4ccccc4)c4ccccc4)C(C)=C1C3(C)C)[C@]1(OC(C)=O)CO[C@@H]1C[C@@H]2O` [PACLITAXEL], the IC50 in the data set on OVCAR-3 [1] stood at 2.6 nM; in the data set on OVCAR-5 [2], 3.6 nM; in the data set with OVCAR-8 [3], 6.5 nM. Also, the IC50 at 72 h in data set [4] was found to be 11 nM. Further, the result in the data set with OVCAR-3 [5], with OVCAR-5 [6] and in the data set on OVCAR-8 [7] was Active.

In the case of `CC(C)Oc1ccc(C(=O)Cn2ccnc2)cc1-n1c(CN2CCN(C(=O)COc3ccc(Cl)cc3)CC2)nc2ccccc2c1=O`, in the data set with OVCAR-3 [8], the result was inactive.

One may read the IC50 as the concentration that gives 50% inhibition.

The record behind these values is ChEMBL document CHEMBL5370575, “Probing the Cytotoxic Signaling Induced by Eupenifeldin in Ovarian Cancer Models” (J Nat Prod, 2023).
